Source: ChEMBL document CHEMBL1833887, “Synthesis and evaluation of 7-substituted 4-aminoquinoline analogues for antimalarial activity” (J Med Chem, 2011)
In brackets after ≈: the same amount, converted by molar mass.

Assays:
Plasmodium falciparum [1] = test: Antimalarial activity against chloroquine-sensitive Plasmodium falciparum 3D7 infected in human erythrocytes assessed as reduction in parasitemia after 72 hrs by spectrophotometry; assay type: functional, organism-based; conditions: 3D7, 72 h
[2] = Ratio of EC50 for human HepG2 cells to EC50 for Plasmodium falciparum K1 infected in human erythrocytes
[3] = Permeability of the compound at pH 7.4 after 30 mins by PAMPA; assay type: ADME; conditions: read-out: permeability
In short: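 PAMPA at pH 7.4. A 10 mM DMSO stock is diluted into system solution buffer; its UV spectrum serves as reference. Membrane painted with GIT lipid, acceptor chamber holds acceptor solution buffer. Sandwich stirred for 30 min, aqueous boundary layer set to 40. Donor and acceptor UV spectra read at 250–500 nm. Permeability coefficient from the AUCs of reference, donor and acceptor. Single experiment in triplicate.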

HepG2 = test: Cytotoxicity against human HepG2 cells assessed as intracellular ATP level after 72 hrs by Celltiter-Glo luminescent assay; assay type: cell-based; conditions: HepG2, 72 h
Plasmodium falciparum [4] = test: Ratio of EC50 for chloroquine-resistant Plasmodium falciparum K1 infected in human erythrocytes to EC50 for chloroquine-sensitive Plasmodium falciparum 3D7 infected in human erythrocytes; assay type: functional
Plasmodium falciparum [5] = test: Antimalarial activity against chloroquine-resistant Plasmodium falciparum K1 infected in human erythrocytes assessed as reduction in parasitemia after 72 hrs by spectrophotometry; assay type: functional, organism-based; conditions: K1, 72 h
[6] = Dissociation constant, pKa of the compound; assay type: physicochemical
[7] = Solubility of the compound at pH 7.4 after 18 hrs by UV spectroscopic analysis; assay type: physicochemical; conditions: buffer
In short: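 Kinetic solubility. A 10 mM stock is diluted 1:100 into PBS pH 7.4 and incubated 18 h at room temperature, then filtered; the filtrate is mixed 1:1 with 1-propanol. UV spectrum (250–500 nm) compared by AUC with a 1-propanol/PBS reference. Single experiment in triplicate.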

[8] = Ratio of EC50 for human HepG2 cells to EC50 for Plasmodium falciparum 3D7 infected in human erythrocytes

With COc1cccc(Oc2ccc3c(NCCCNCc4cccc(OC)c4O)ccnc3c2)c1 the EC50 (Plasmodium falciparum [1]) was 72 nM, the “Ratio EC50” value [2] was 2 and the Papp at 0.5 h [3] was 317 ×10⁻⁶ cm/s. For the same compound, the EC50 (HepG2) was 5300 nM, the “Ratio EC50” value (Plasmodium falciparum [4]) was 42 and the EC50 (Plasmodium falciparum [5]) was 3030 nM. The pKa [6] was 9.28, the solubility at 18 h [7] was 14.5 µM (≈ 6.66 µg/mL) and the “Ratio EC50” value [8] was 74.
For COc1ccc(F)cc1CNCCCNc1ccnc2cc(CCC(C)C)ccc12, the EC50 (Plasmodium falciparum [1]) was 116 nM, the “Ratio EC50” value [2] was 2.5 and the Papp at 0.5 h [3] was 23 ×10⁻⁶ cm/s. The EC50 (HepG2) was 890 nM, the “Ratio EC50” value (Plasmodium falciparum [4]) was 3.1 and the EC50 (Plasmodium falciparum [5]) was 360 nM. For the same compound, the pKa [6] was 9.47, the solubility at 18 h [7] was 4.2 µM (≈ 1.72 µg/mL) and the “Ratio EC50” value [8] was 7.7.
With c1ccc(Oc2ccc3c(NCCCNCc4ccc5c(c4)OCO5)ccnc3c2)cc1 the EC50 (Plasmodium falciparum [1]) was 18 nM, the “Ratio EC50” value [2] was 34 and the Papp at 0.5 h [3] was 317 ×10⁻⁶ cm/s. For the same compound, the EC50 (HepG2) was 2700 nM, the “Ratio EC50” value (Plasmodium falciparum [4]) was 4.3 and the EC50 (Plasmodium falciparum [5]) was 78 nM. For the same compound, the pKa [6] was 9.28, the solubility at 18 h [7] was 14.5 µM (≈ 6.2 µg/mL) and the “Ratio EC50” value [8] was 149.
For c1ccc(-c2ccc3c(NCCCNCc4ccc5c(c4)OCO5)ccnc3c2)cc1, the EC50 (Plasmodium falciparum [1]) was 17 nM, the “Ratio EC50” value [2] was 138.9 and the Papp at 0.5 h [3] was 237 ×10⁻⁶ cm/s. For the same compound, the EC50 (HepG2) was 4070 nM, the “Ratio EC50” value (Plasmodium falciparum [4]) was 1.7 and the EC50 (Plasmodium falciparum [5]) was 29 nM. For the same compound, the pKa [6] was 9.47, the solubility at 18 h [7] was 32 µM (≈ 13.2 µg/mL) and the “Ratio EC50” value [8] was 234.
For FC(F)(F)c1cc(-c2ccc3c(NCCCNCc4ccco4)ccnc3c2)cc(C(F)(F)F)c1, the EC50 (Plasmodium falciparum [1]) was 285 nM, the “Ratio EC50” value [2] was 2.5 and the Papp at 0.5 h [3] was 237 ×10⁻⁶ cm/s. The EC50 (HepG2) was 2410 nM, the “Ratio EC50” value (Plasmodium falciparum [4]) was 3.4 and the EC50 (Plasmodium falciparum [5]) was 972 nM. For the same compound, the pKa [6] was 9.47, the solubility at 18 h [7] was 32 µM (≈ 15.8 µg/mL) and the “Ratio EC50” value [8] was 8.5.
For COc1ccc(F)cc1CNCCCNc1ccnc2cc(Oc3ccccc3)ccc12, the EC50 (Plasmodium falciparum [1]) was 162 nM, the “Ratio EC50” value [2] was 11 and the Papp at 0.5 h [3] was 317 ×10⁻⁶ cm/s. For the same compound, the EC50 (HepG2) was 1500 nM, the “Ratio EC50” value (Plasmodium falciparum [4]) was 0.9 and the EC50 (Plasmodium falciparum [5]) was 138 nM. The pKa [6] was 9.28, the solubility at 18 h [7] was 14.5 µM (≈ 6.26 µg/mL) and the “Ratio EC50” value [8] was 9.
With c1coc(CNCCCNc2ccnc3cc(CC4CCCCC4)ccc23)c1 the EC50 (Plasmodium falciparum [1]) was 55 nM, the “Ratio EC50” value [2] was 2.7 and the Papp at 0.5 h [3] was 23 ×10⁻⁶ cm/s. For the same compound, the EC50 (HepG2) was 1700 nM, the “Ratio EC50” value (Plasmodium falciparum [4]) was 11.2 and the EC50 (Plasmodium falciparum [5]) was 621 nM. For the same compound, the pKa [6] was 9.47, the solubility at 18 h [7] was 4.2 µM (≈ 1.59 µg/mL) and the “Ratio EC50” value [8] was 30.7.
With COc1cccc(CNCCCNc2ccnc3cc(Cc4cc(C)cc(C)c4)ccc23)c1O the EC50 (Plasmodium falciparum [1]) was 9 nM, the “Ratio EC50” value [2] was 2 and the Papp at 0.5 h [3] was 23 ×10⁻⁶ cm/s. The EC50 (HepG2) was 2680 nM, the “Ratio EC50” value (Plasmodium falciparum [4]) was 160 and the EC50 (Plasmodium falciparum [5]) was 1360 nM. For the same compound, the pKa [6] was 9.47, the solubility at 18 h [7] was 4.2 µM (≈ 1.91 µg/mL) and the “Ratio EC50” value [8] was 315.8.
For c1ccc(Cc2ccc3c(NCCCNCc4ccc5c(c4)OCO5)ccnc3c2)cc1, the EC50 (Plasmodium falciparum [1]) was 720 nM, the “Ratio EC50” value [2] was 5.1 and the Papp at 0.5 h [3] was 23 ×10⁻⁶ cm/s. For the same compound, the EC50 (HepG2) was 6280 nM, the “Ratio EC50” value (Plasmodium falciparum [4]) was 1.7 and the EC50 (Plasmodium falciparum [5]) was 1240 nM. For the same compound, the pKa [6] was 9.47, the solubility at 18 h [7] was 4.2 µM (≈ 1.79 µg/mL) and the “Ratio EC50” value [8] was 8.7.
In the case of COc1cccc(Oc2ccc3c(NCCCNCc4cc(F)ccc4OC)ccnc3c2)c1, the EC50 (Plasmodium falciparum [1]) is reported as 2360 nM, the “Ratio EC50” value [2] is reported as 24 and the Papp at 0.5 h [3] is reported as 317 ×10⁻⁶ cm/s. For the same compound, the EC50 (HepG2) was 7100 nM, the “Ratio EC50” value (Plasmodium falciparum [4]) was 0.1 and the EC50 (Plasmodium falciparum [5]) was 296 nM. For the same compound, the pKa [6] was 9.28, the solubility at 18 h [7] was 14.5 µM (≈ 6.69 µg/mL) and the “Ratio EC50” value [8] was 3.
With COc1ccc(-c2ccc3c(NCCCNCc4ccco4)ccnc3c2)cc1 the EC50 (Plasmodium falciparum [1]) was 11 nM, the “Ratio EC50” value [2] was 261.9 and the Papp at 0.5 h [3] was 237 ×10⁻⁶ cm/s. The EC50 (HepG2) was 6000 nM, the “Ratio EC50” value (Plasmodium falciparum [4]) was 2.2 and the EC50 (Plasmodium falciparum [5]) was 23 nM. The pKa [6] was 9.47, the solubility at 18 h [7] was 32 µM (≈ 12.4 µg/mL) and the “Ratio EC50” value [8] was 565.7.
In the case of COc1ccc(F)cc1CNCCCNc1ccnc2cc(Cc3cc(C)cc(C)c3)ccc12, the EC50 (Plasmodium falciparum [1]) is reported as 34 nM, the “Ratio EC50” value [2] is reported as 1.2 and the Papp at 0.5 h [3] is reported as 23 ×10⁻⁶ cm/s. The EC50 (HepG2) was 940 nM, the “Ratio EC50” value (Plasmodium falciparum [4]) was 23.1 and the EC50 (Plasmodium falciparum [5]) was 794 nM. For the same compound, the pKa [6] was 9.47, the solubility at 18 h [7] was 4.2 µM (≈ 1.92 µg/mL) and the “Ratio EC50” value [8] was 27.4.
For COc1cccc(CNCCCNc2ccnc3cc(-c4ccc(C(F)(F)F)cc4)ccc23)c1O, the EC50 (Plasmodium falciparum [1]) was 13 nM, the “Ratio EC50” value [2] was 91 and the Papp at 0.5 h [3] was 237 ×10⁻⁶ cm/s. For the same compound, the EC50 (HepG2) was 2210 nM, the “Ratio EC50” value (Plasmodium falciparum [4]) was 1.8 and the EC50 (Plasmodium falciparum [5]) was 24 nM. For the same compound, the pKa [6] was 9.47, the solubility at 18 h [7] was 32 µM (≈ 15.4 µg/mL) and the “Ratio EC50” value [8] was 166.2.
For FC(F)(F)c1cccc(Cc2ccc3c(NCCCNCc4ccco4)ccnc3c2)c1, the EC50 (Plasmodium falciparum [1]) was 56 nM, the “Ratio EC50” value [2] was 4.3 and the Papp at 0.5 h [3] was 23 ×10⁻⁶ cm/s. For the same compound, the EC50 (HepG2) was 3190 nM, the “Ratio EC50” value (Plasmodium falciparum [4]) was 13.2 and the EC50 (Plasmodium falciparum [5]) was 743 nM. The pKa [6] was 9.47, the solubility at 18 h [7] was 4.2 µM (≈ 1.85 µg/mL) and the “Ratio EC50” value [8] was 56.7.
